Only some compounds are listed: those with a hit (about 2.3% of all), similar ones and a draw of the others.
TRPC4 agonist = opens the mouse TRPC4 cation channel; AID 2237; 310,000 tested, 0.49% active; HEK293 TRPC4beta/mu-opioid, Fluo4 calcium fluorescence; stronger effect = higher value; Q9QUQ5; B-score at 10 µM;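 active = B-score above 5 SD of library B-scores, and initial fluorescence ratio not above library mean plus 5 SD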;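 also: positive B-score marks a calcium rise read as TRPC4 activation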
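Technique: kinetic Fluo4 calcium fluorescence; Test system: TRPC4beta and mu-opioid receptor HEK293 stable cells; Measure: B-scored integrated calcium fluorescence ratio; Benchmarks: low control buffer alone, high control maximal DAMGO; Schedule: 45 min room-temperature Fluo4 loading, 110 s read.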
TRPC6 act = activates the mouse TRPC6 cation channel; Q61143; HEK293-TRPC6 membrane potential dye fluorescence; stronger effect = higher value; B-score at 10 µM; 310,000 tested, 0.13% active;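 active = B-score of the integrated fluorescence ratio above library mean plus 3 SD, and starting fluorescence ratio within library mean plus 5 SD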;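 also: higher score means more depolarization so channel activation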
Target sequence (Q61143 whole entry, looked up): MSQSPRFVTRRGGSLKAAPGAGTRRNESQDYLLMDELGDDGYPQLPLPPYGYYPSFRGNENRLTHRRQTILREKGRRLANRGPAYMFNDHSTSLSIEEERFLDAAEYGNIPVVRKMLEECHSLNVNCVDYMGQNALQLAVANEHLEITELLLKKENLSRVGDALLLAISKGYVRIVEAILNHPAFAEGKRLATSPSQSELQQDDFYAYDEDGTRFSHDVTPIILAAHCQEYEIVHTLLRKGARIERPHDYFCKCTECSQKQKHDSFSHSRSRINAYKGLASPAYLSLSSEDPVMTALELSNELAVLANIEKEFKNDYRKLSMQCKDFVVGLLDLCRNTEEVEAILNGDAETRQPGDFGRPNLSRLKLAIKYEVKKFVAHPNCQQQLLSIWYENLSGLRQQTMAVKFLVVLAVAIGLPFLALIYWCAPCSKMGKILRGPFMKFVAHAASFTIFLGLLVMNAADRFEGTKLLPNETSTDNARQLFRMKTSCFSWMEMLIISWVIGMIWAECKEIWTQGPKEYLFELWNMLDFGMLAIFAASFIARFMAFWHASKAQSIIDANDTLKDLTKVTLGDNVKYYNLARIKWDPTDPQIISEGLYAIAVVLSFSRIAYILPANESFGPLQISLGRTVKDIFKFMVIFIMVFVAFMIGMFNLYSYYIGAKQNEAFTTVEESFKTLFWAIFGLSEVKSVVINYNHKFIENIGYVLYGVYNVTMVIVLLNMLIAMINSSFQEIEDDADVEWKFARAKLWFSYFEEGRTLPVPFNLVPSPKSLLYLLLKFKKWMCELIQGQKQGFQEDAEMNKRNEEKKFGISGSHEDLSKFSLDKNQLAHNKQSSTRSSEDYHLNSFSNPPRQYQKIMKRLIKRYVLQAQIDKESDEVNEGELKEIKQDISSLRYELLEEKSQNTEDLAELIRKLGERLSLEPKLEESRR
TRPC4 inh = blocks the mouse TRPC4 cation channel | B-score at 10 µM | HEK293 TRPC4beta/mu-opioid, DAMGO-evoked Fluo4 calcium flux; stronger effect = lower value | 300,000 tested, 0.39% active | Q9QUQ5;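 active = B-score over 3 SD under the library average, no early fluorescence shift, positive overall ratio signal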
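material = TRPC4beta/mu-opioid receptor HEK293 cell line | probe or stimulus = sequential submaximal and maximal DAMGO stimulation | compound dosing = one concentration per compound | measured by = Fluo4 Ca2+ flux fluorescence | evaluation = integrated fluorescence ratio relative to baseline, converted to per-well B score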
TRPC4 potent = allosterically enhances the mouse TRPC4 cation channel. B-score at 10 µM. AID 2227. HEK293 TRPC4beta/mu-opioid, DAMGO EC20, Fluo-4 Ca2+ flux; stronger effect = higher value. 310,000 tested, 0.42% active. Q9QUQ5;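 active = B-score of calcium response area above 5 SD of library B-scores, with initial fluorescence ratio within 5 SD of library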;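 also: B-score of integrated fluorescence ratio over time as area under calcium response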
TRPC6 inhibitor = blocks the mouse TRPC6 cation channel. HEK293-TRPC6, membrane potential dye, ACh-evoked depolarization; stronger effect = lower value. B-score at 10 µM. 310,000 tested, 1.1% active;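 active = B-score under library mean minus 3 SD, initial fluorescence not abnormally high, positive integrated signal ratio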;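 also: B-score derived from integrated fluorescence ratio over the kinetic read; more negative B-score means stronger inhibition of depolarization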
TRPC4 sel inh 2 = mouse TRPC4 off-target activity of TRPC6 inhibitors, second screen; shares compounds with TRPC6 inhibitor; HEK293 TRPC4/MOR, membrane potential dye fluorescence; channel activated by saturating DAMGO dose; inhibition, % at 10 µM; 920 tested, 42% active;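 active = compounds whose fluorescence signal differed from control wells by over 3 SD, either direction, in both duplicate plates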
TRPC4 spec = mouse TRPC4 off-target activity of TRPC6 inhibitors; shares compounds with TRPC6 inhibitor; HEK293 TRPC4/mu-opioid, membrane potential fluorescence; activity change, negative = inhibition, % at 10 µM; 920 tested, 61% active;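 active = rise or fall in signal beyond 3 SD of buffer-only wells in both replicate plates, either sign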;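 also: integrated kinetic ratio of fluorescence range over baseline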
HEK293 MPD ctr 2-1 = parental HEK293 nonspecific activity of TRPC6 inhibitors, second screen. parental HEK293 membrane potential dye fluorescence; maximal acetylcholine challenge after compound addition. shares compounds with TRPC6 inhibitor. 920 tested, 31% active. signal change vs control, % at 10 µM;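 active = membrane potential signal moving either way by over 3 SD of the maximum-effect control, in both duplicate plates, meaning non-specific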
HEK293 MPD ctr-1 = parental HEK293 nonspecific activity of TRPC6 inhibitors | membrane potential signal change, % at 10 µM | shares compounds with TRPC6 inhibitor | parental HEK293 membrane potential dye fluorescence | 920 tested, 60% active;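 active = membrane potential signal shifting up or down by more than 3 SD of buffer-only wells, on both duplicate plates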
HEK293 MPD ctr-2 = counter-screen for TRPC6 modulators: effect in parental HEK293 cells | shares compounds with TRPC6 inhibitor | membrane potential dye fluorescence | membrane potential signal change, % at 10 µM | 2,400 tested, 51% active;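 active = membrane potential signal moves up or down beyond 5 SD from buffer-only wells, on both duplicate plates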
HEK293 MPD ctr 2-2 = second check of TRPC6 modulator effects in parental HEK293 cells. shares compounds with TRPC6 inhibitor. membrane potential dye fluorescence; after compound, maximal acetylcholine stimulation. inhibition, % at 10 µM. 2,400 tested, 14% active;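 active = membrane potential signal drops by more than 5 SD from the mean control signal, in both duplicate plates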;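 also: plate controls were acetylcholine ECmax control wells for no effect and buffer only wells for full effect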
TRPC4/MOR mod = selectivity of TRPC6 modulators against mouse TRPC4; shares compounds with TRPC6 inhibitor; HEK293 TRPC4/mu-opioid, membrane potential fluorescence; percent change from control (negative = decrease, positive = increase), % at 10 µM; 2,400 tested, 69% active; AID 488927;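 active = membrane potential signal moved up or down beyond 5 SD of buffer control wells, in both duplicate plates, actives on both sides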;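 also: plate controls were assay buffer wells for no effect and DAMGO maximal-effect wells for full effect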
TRPC4 ctr inh 2 = second check of whether TRPC6 modulators also affect mouse TRPC4 | shares compounds with TRPC6 inhibitor | HEK293 TRPC4/mu-opioid, membrane potential dye fluorescence; stimulated with maximal-effect DAMGO | inhibition, % at 10 µM | 2,400 tested, 55% active | AID 488928;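 active = drop in membrane potential signal beyond 5 SD of the control wells in both duplicate plates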;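 also: TRPC4 counter screen for TRPC6 hits run under conditions tuned for TRPC6 not TRPC4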
TRPC6 block conf = confirmation of mouse TRPC6 inhibitors | shares compounds with TRPC6 inhibitor | HEK293-TRPC6, membrane potential dye, ACh-evoked depolarization | inhibition, % at 10 µM | 3,300 tested, 43% active | AID 488960;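 active = fluorescence ratio falls more than 5 SD below the full-stimulation control mean, in both duplicate runs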;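 also: integrated fluorescence ratio of peak minus minimum over baseline after agonist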
TRPC6 act conf = mouse TRPC6 activator confirmation | shares compounds with TRPC6 inhibitor | HEK293-TRPC6 membrane potential dye fluorescence, FDSS | activation, % at 10 µM | 2,800 tested, 11% active | AID 488961;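 active = ratio signal rise beyond 5 SD above unstimulated control wells' mean, seen in both duplicate runs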;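 also: plate controls were buffer EC0 wells for no effect and acetylcholine ECmax response for full effect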
The depositor's hits bear a star.

For CCc1cc(=O)oc2c(C)c(OC(C)C(=O)NC3CC(C)(C)NC(C)(C)C3)ccc12 (stereo not drawn) the results were TRPC4 agonist inactive, TRPC6 act inactive, TRPC4 inh inactive, TRPC4 potent inactive and TRPC6 inhibitor inactive.
`CCOc1ccc(CNc2ccc3c(c2)ncn3C(C)(C)C)cc1` gave TRPC4 agonist inactive, TRPC6 act inactive, TRPC4 inh inactive, TRPC4 potent inactive, TRPC6 inhibitor -8.5*, TRPC4 sel inh 2 inactive, TRPC4 spec inactive, HEK293 MPD ctr 2-1 inactive, HEK293 MPD ctr-1 inactive, TRPC6 block conf 66%* and TRPC6 act conf inactive.
Screening COc1cc(C(=O)OCC(=O)Nc2c(F)c(F)c(F)c(F)c2F)cc(OC)c1OC returned TRPC4 agonist inactive, TRPC6 act inactive, TRPC4 inh inactive, TRPC4 potent inactive, TRPC6 inhibitor -5.4*, HEK293 MPD ctr-2 inactive, HEK293 MPD ctr 2-2 inactive, TRPC4/MOR mod inactive, TRPC4 ctr inh 2 inactive, TRPC6 block conf inactive and TRPC6 act conf inactive.
For COc1cccc(C2SCC(=O)N2c2ccc(C)cc2)c1OC (stereo not drawn) the results were TRPC4 agonist inactive, TRPC6 act inactive, TRPC4 inh inactive, TRPC4 potent inactive, TRPC6 inhibitor -5.6*, HEK293 MPD ctr-2 inactive, HEK293 MPD ctr 2-2 inactive, TRPC4/MOR mod 8.0%*, TRPC4 ctr inh 2 inactive, TRPC6 block conf 66%* and TRPC6 act conf inactive.
For O=C(O)c1ccc(S(=O)(=O)Nc2ccc(O)c(Sc3nc4ccccc4s3)c2)cc1 the results were TRPC4 agonist inactive, TRPC6 act inactive, TRPC4 inh inactive, TRPC4 potent inactive and TRPC6 inhibitor inactive.
For O=c1cc(CNc2ccc(Br)cc2)nc2sccn12 the results were TRPC4 agonist inactive, TRPC6 act inactive, TRPC4 inh inactive, TRPC4 potent inactive, TRPC6 inhibitor -7*, HEK293 MPD ctr-2 inactive, HEK293 MPD ctr 2-2 inactive, TRPC4/MOR mod inactive, TRPC4 ctr inh 2 inactive, TRPC6 block conf inactive and TRPC6 act conf inactive.
Screening CN(C)S(=O)(=O)c1ccc(C(=O)Nc2nnc(-c3cccs3)o2)cc1 returned TRPC4 agonist inactive, TRPC6 act inactive, TRPC4 inh inactive, TRPC4 potent inactive and TRPC6 inhibitor inactive.
For C[N+]1(CN2C(=O)C3C4C=CC(C4)C3C2=O)CCCCC1 (stereo not drawn) the results were TRPC4 agonist inactive, TRPC6 act inactive, TRPC4 inh inactive, TRPC4 potent inactive, TRPC6 inhibitor -5.6*, HEK293 MPD ctr-2 inactive, HEK293 MPD ctr 2-2 inactive, TRPC4/MOR mod inactive, TRPC4 ctr inh 2 inactive, TRPC6 block conf 48%* and TRPC6 act conf inactive.
For CCc1ccc2c(c1)C1(NN=C(c3ccc(C)cc3)S1)C(=O)N2 (stereo not drawn) the results were TRPC4 agonist inactive, TRPC6 act inactive, TRPC4 inh inactive, TRPC4 potent inactive and TRPC6 inhibitor inactive.
`c1ccc(CN2CCN(Cc3nnc(-c4ccccc4)o3)CC2)cc1` gave TRPC4 agonist inactive, TRPC6 act inactive, TRPC4 inh inactive, TRPC4 potent inactive, TRPC6 inhibitor -5.6*, HEK293 MPD ctr-2 inactive, HEK293 MPD ctr 2-2 66%*, TRPC4/MOR mod 11%*, TRPC4 ctr inh 2 inactive and TRPC6 block conf 64%*.
`Cc1cccc(NC(=O)CSCC(=O)N2CCN(Cc3ccc4c(c3)OCO4)CC2)c1` gave TRPC4 agonist inactive, TRPC6 act inactive, TRPC4 inh inactive, TRPC4 potent inactive and TRPC6 inhibitor inactive.
`COc1ccc(CNc2ccc(Cl)cc2)cc1Cn1ccnc1` gave TRPC4 agonist inactive, TRPC6 act inactive, TRPC4 inh inactive, TRPC4 potent inactive, TRPC6 inhibitor -5.2*, HEK293 MPD ctr-2 inactive, HEK293 MPD ctr 2-2 inactive, TRPC4/MOR mod inactive, TRPC4 ctr inh 2 56%*, TRPC6 block conf inactive and TRPC6 act conf inactive.
N#Cc1ccc(C2=NC(C(F)(F)F)(C(F)(F)F)c3c(n(Cc4ccco4)c(=O)[nH]c3=O)N2)cc1 was read as TRPC4 agonist inactive, TRPC6 act inactive, TRPC4 inh inactive, TRPC4 potent inactive, TRPC6 inhibitor -8.3*, TRPC4 sel inh 2 inactive, TRPC4 spec -12%*, HEK293 MPD ctr 2-1 inactive, HEK293 MPD ctr-1 -128%*, TRPC6 block conf inactive and TRPC6 act conf inactive.
For O=C(CCN1CCOCC1)N1c2ccccc2Sc2ccc(Cl)cc21 the results were TRPC4 agonist inactive, TRPC6 act inactive, TRPC4 inh inactive, TRPC4 potent inactive, TRPC6 inhibitor -5.2*, HEK293 MPD ctr-2 inactive, HEK293 MPD ctr 2-2 75%*, TRPC4/MOR mod 14%*, TRPC4 ctr inh 2 inactive and TRPC6 block conf 50%*.
Screening COc1ccc2oc(C(=O)OCC(=O)N(C)CC(=O)Nc3ccc(C)cc3)c(C)c2c1 returned TRPC4 agonist inactive, TRPC6 act inactive, TRPC4 inh inactive, TRPC4 potent inactive and TRPC6 inhibitor inactive.
